Assay results pooled from the literature.
Compare with care: the assays were run in different laboratories.
Target: Interleukin-1 receptor-associated kinase 4 (IRAK4, Homo sapiens, UniProt Q9NWZ3)
One construct used (Q9NWZ3 1-460): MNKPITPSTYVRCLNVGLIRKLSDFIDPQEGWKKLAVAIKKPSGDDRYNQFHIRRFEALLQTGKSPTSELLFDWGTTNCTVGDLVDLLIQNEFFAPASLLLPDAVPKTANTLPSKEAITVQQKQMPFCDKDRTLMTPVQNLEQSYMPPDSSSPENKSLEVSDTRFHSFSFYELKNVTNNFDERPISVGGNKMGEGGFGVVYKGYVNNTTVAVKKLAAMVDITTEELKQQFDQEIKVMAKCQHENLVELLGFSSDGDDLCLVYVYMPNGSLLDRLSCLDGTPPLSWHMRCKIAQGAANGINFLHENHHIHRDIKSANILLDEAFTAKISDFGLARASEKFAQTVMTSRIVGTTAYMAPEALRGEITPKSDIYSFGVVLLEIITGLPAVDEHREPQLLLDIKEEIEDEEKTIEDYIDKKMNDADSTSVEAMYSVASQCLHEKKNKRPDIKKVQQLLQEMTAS

SMILES | observed | action | technique | tested at | quantity | value
Cn1cc(-c2cccc(N3CCc4c(sc5c4CC(C)(C)C5)C3=O)c2CO)cc(Nc2ccncn2)c1=O | enzyme activity | inhibitor |  | 1 µM | inhibition | 6%
COc1cc(Nc2ncc(F)c(Nc3ccc4c(n3)NC(=O)C(C)(C)O4)n2)cc(OC)c1OC | binding |  |  | 10 µM | inhibition | 96%
COc1ncccc1-c1cnn2ccc(N3CCN(C(=O)OC(C)C)CC3)nc12 | binding |  | competition with immobilised ligand | 1 µM | remaining binding | 100%
Nc1ncc(-c2nc(N3CCOCC3)nc(N3CCOCC3)n2)c(C(F)F)n1 | binding |  | competition with immobilised ligand | 10 µM | remaining binding | 72%
Cn1cc(-c2cc(F)cc(N3CCn4c(cc5c4CCCC5)C3=O)c2CO)cc(Nc2ccc(N3CCN(C4COC4)CC3)cn2)c1=O | enzyme activity | inhibitor |  | 0.1 µM | inhibition | 8%
C#Cc1n[nH]c2c(-c3cn([C@@H](C)c4ccccn4)c(=O)[nH]c3=O)cc(F)cc12 | enzyme activity | inhibitor |  | 0.1 µM | inhibition | 14.7%
O=c1[nH]c2ccccc2n1C1CCN(Cc2ccc(-c3[nH]c4cc5ncnc5cc4nc3-c3ccccc3)cc2)CC1 | cell-free assay |  |  | 0.5 µM | remaining signal | 201%
Cn1cncc1[C@@](O)(COc1ccc(C#N)cc1-c1ccc(OC(F)(F)F)cc1)c1ccc(C#N)cc1 | cell-free assay |  | competition with immobilised ligand | 1 µM | remaining binding | 80%
C#Cc1n[nH]c2c(-c3cn([C@@H](C)c4ccccc4)c(=O)[nH]c3=O)cc(F)cc12 | enzyme activity | inhibitor |  | 0.1 µM | inhibition | 11.7%
CC(C)(C)c1cc(C=C(C#N)C#N)cc(Br)c1O | enzyme activity | inhibitor |  | 0.5 µM | remaining activity | 182%
Cc1nn(C)cc1-c1nc2c(N3CCN(Cc4ccc(Cl)cc4)CC3)c(Cl)cnc2[nH]1 | binding |  | competition with immobilised ligand | 1 µM | remaining binding | 74%
N#CC1(c2ccccn2)CCN(Cc2cc(C(=O)O)c(=O)n3ccccc23)CC1 | cell-free assay |  | competition with immobilised ligand | 1 µM | remaining binding | 83%
